# Results: ChEMBL document CHEMBL3272008, “Synthesis and biological actions of 2-substituted quinolizidines” (J Med Chem, 1976)
# Calls of active or inactive are those of the source. No cut-off for these calls is given here.
# How the values were obtained:
# [1] = Acute toxicity in ip dosed Swiss-Webster mouse administered as single dose after 7 days; assay type: organism-based; settings: in vivo
# Method in brief: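 Mice given a single ip dose at each of four dose levels; lethality followed over 7 days; LD50 with 95% confidence limits estimated by the method of Weil. Compounds dissolved in minimal 1.5 M NaH2PO4, diluted with water; haloperidol in minimal 50% (w/v) tartaric acid-water.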
# Mus musculus [2] = assay: Depression of forced motor activity in Swiss-Webster mouse at 30 mg/kg, ip after 30 mins by rotarod test relative to control; assay type: functional; settings: route intraperitoneal
# Method in brief: (§1)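 Rotarod in mice: rod at 4 rpm for 30 sec, 6 rpm next 30 sec, then stepped up every 30 sec (max 50 rpm) until fall. Six mice at a time, four trials (two per day, 4–6 hr apart, two consecutive days); vehicle or compound ip 30 min before fourth trial. Time on rod as % of control; Student's t test, p < 0.05.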
# Mus musculus [3] = assay: Depression of forced motor activity in Swiss-Webster mouse at 15 mg/kg, ip after 30 mins by rotarod test relative to control; assay type: functional; settings: route intraperitoneal; method in brief: as §1
# Mus musculus [4] = assay: Depression of forced motor activity in Swiss-Webster mouse at 60 mg/kg, ip after 30 mins by rotarod test relative to control; assay type: functional; settings: route intraperitoneal; method in brief: as §1
# Mus musculus [5] = assay: Depression of forced motor activity in ip dosed Swiss-Webster mouse after 30 mins by rotarod test relative to control; assay type: functional, organism-based
# Method in brief: (§2)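 Mice were dosed ip with vehicle or compound dissolved in a minimum of 1.5 M NaH2PO4 and diluted with water. On the rotarod, speed was 4 rpm for 30 sec, then 6 rpm for 30 sec, then increased every 30 sec up to a maximum of 50 rpm until the fall. Each mouse had four trials, two per day on two consecutive days, spaced 4–6 hr apart. The fourth trial was run 30 min after dosing. The read-out was trial time (sec) as % of control, with significance by Student's t test (p < 0.05).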
# Mus musculus [6] = assay: Depression of spontaneous motor activity in Swiss-Webster mouse at 30 mg/kg, ip by photocell cage test relative to control; assay type: functional; settings: route intraperitoneal
# Method in brief: (§3)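 Spontaneous activity in three photocell cages: two mice given the same ip dose placed per cage 10 min after rotarod start; 15-min count begun 5 min after placement. Each dose run in factorial design across all three cages to offset unit sensitivity. Counts expressed as % of control; Student's t test, p < 0.05.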
# Mus musculus [7] = assay: Depression of spontaneous motor activity in Swiss-Webster mouse at 15 mg/kg, ip by photocell cage test relative to control; assay type: functional; settings: route intraperitoneal; method in brief: as §3
# Mus musculus [8] = assay: Depression of spontaneous motor activity in Swiss-Webster mouse at 60 mg/kg, ip by photocell cage test relative to control; assay type: functional; settings: route intraperitoneal; method in brief: as §3
# Mus musculus [9] = assay: Depression of spontaneous motor activity in ip dosed Swiss-Webster mouse by photocell cage test relative to control; assay type: functional, organism-based
# Method in brief: (§4)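 Compound was dissolved in minimal 1.5 M NaH2PO4, diluted with water and given ip. Two mice given the same dose went into each of three photocell actophotometer cages 10 min after the rotarod test started. Counts were taken over 15 min, starting 5 min after placement. A factorial design across cages cancelled differences between units. Results were given as % of control, with significance by Student's t test (p < 0.05).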
# Rattus norvegicus [10] = assay: Depression of motor activity in Wistar rat at 20 mg/kg, ip after 0.5 to 1 hr; assay type: functional, organism-based; set-up: dose 20 mg/kg
# Method in brief: (§5)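 Male Wistar rats (175–225 g) were injected ip, with three treated rats and one control per dose. Compounds were in minimal 1.5 M NaH2PO4 diluted with water; the reference drug was in minimal 50% (w/v) tartaric acid-water. Gross behavior was observed. Respiratory rate, heart rate, rectal temperature and pupil size were measured at time points after dosing.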
# Rattus norvegicus [11] = assay: Reduction in startle response in Wistar rat at 20 mg/kg, ip after 0.5 to 1 hr; assay type: functional, organism-based; set-up: dose 20 mg/kg; method in brief: as §5
# Rattus norvegicus [12] = assay: Reduction in grip strength in Wistar rat at 20 mg/kg, ip after 0.5 to 1 hr; assay type: functional, organism-based; set-up: dose 20 mg/kg; method in brief: as §5
# Rattus norvegicus [13] = assay: Reduction of respiration rate in Wistar rat at 1 to 6 mg/kg, ip after 0.5 to 1 hr; assay type: functional, organism-based; settings: 20 mg/kg, in the assay text read “20 mg/kg” for “1 to 6 mg/kg”; method in brief: as §5
# Rattus norvegicus [14] = assay: Reduction of heart rate in Wistar rat at 1 to 6 mg/kg, ip after 0.5 to 1 hr; assay type: functional, organism-based; settings: 20 mg/kg, in the assay text read “20 mg/kg” for “1 to 6 mg/kg”; method in brief: as §5
# Rattus norvegicus [15] = assay: Reduction in body temperature in Wistar rat at 20 mg/kg, ip relative to control; assay type: functional; settings: route intraperitoneal; method in brief: as §5
# Rattus norvegicus [16] = assay: Induction of ptosis in Wistar rat at 20 mg/kg, ip after 10 mins to 3 hrs; assay type: functional, organism-based; set-up: dose 20 mg/kg; method in brief: as §5
# Mus musculus [17] = assay: Acute toxicity in ip dosed Swiss-Webster mouse assessed as intense and prolonged convulsions administered as single dose after 72 hrs; assay type: organism-based; settings: in vivo
# Mus musculus [18] = assay: Depression of forced motor activity in Swiss-Webster mouse at 25 mg/kg, ip after 30 mins by rotarod test relative to control; assay type: functional; settings: route intraperitoneal; method in brief: as §2
# Mus musculus [19] = assay: Depression of forced motor activity in Swiss-Webster mouse at 12.5 mg/kg, ip after 30 mins by rotarod test relative to control; assay type: functional; settings: route intraperitoneal; method in brief: as §2
# Mus musculus [20] = assay: Depression of forced motor activity in Swiss-Webster mouse at 6.25 mg/kg, ip after 30 mins by rotarod test relative to control; assay type: functional; settings: route intraperitoneal; method in brief: as §2
# Mus musculus [21] = assay: Depression of spontaneous motor activity in Swiss-Webster mouse at 25 mg/kg, ip by photocell cage test relative to control; assay type: functional; settings: route intraperitoneal; method in brief: as §4
# Mus musculus [22] = assay: Depression of spontaneous motor activity in Swiss-Webster mouse at 12.5 mg/kg, ip by photocell cage test relative to control; assay type: functional; settings: route intraperitoneal; method in brief: as §4
# Mus musculus [23] = assay: Depression of spontaneous motor activity in Swiss-Webster mouse at 6.25 mg/kg, ip by photocell cage test relative to control; assay type: functional; settings: route intraperitoneal; method in brief: as §4
# Rattus norvegicus [24] = assay: Depression of motor activity in Wistar rat at 25 mg/kg, ip; assay type: functional, organism-based; set-up: dose 25 mg/kg; method in brief: as §5
# Rattus norvegicus [25] = assay: Reduction in respiratory rate in Wistar rat at 25 mg/kg, ip; assay type: functional, organism-based; set-up: dose 25 mg/kg; method in brief: as §5
# Rattus norvegicus [26] = assay: Reduction in heart rate in Wistar rat at 25 mg/kg, ip; assay type: functional, organism-based; set-up: dose 25 mg/kg; method in brief: as §5
# Rattus norvegicus [27] = assay: Reduction in rectal temperature in Wistar rat at 25 mg/kg, ip relative to control; assay type: functional; settings: route intraperitoneal; method in brief: as §5
# Rattus norvegicus [28] = assay: Induction of ptosis in Wistar rat at 25 mg/kg, ip after 0.5 to 1 hr; assay type: functional, organism-based; set-up: dose 25 mg/kg; method in brief: as §5
# Rattus norvegicus [29] = assay: Increase in salivation in Wistar rat at 25 mg/kg, ip after 0.5 to 1 hr; assay type: functional, organism-based; set-up: dose 25 mg/kg; method in brief: as §5
# Rattus norvegicus [30] = assay: Induction of ptosis in Wistar rat at 25 mg/kg, ip after 2 hrs; assay type: functional, organism-based; set-up: dose 25 mg/kg; method in brief: as §5
# Rattus norvegicus [31] = assay: Increase in salivation in Wistar rat at 25 mg/kg, ip after 2 hrs; assay type: functional, organism-based; set-up: dose 25 mg/kg; method in brief: as §5
# Mus musculus [32] = assay: Acute toxicity in ip dosed Swiss-Webster mouse assessed as death administered as single dose after 72 hrs; assay type: organism-based; settings: in vivo
# Mus musculus [33] = assay: Acute toxicity in ip dosed Swiss-Webster mouse assessed as tremor administered as single dose after 72 hrs; assay type: organism-based; settings: in vivo
# Mus musculus [34] = assay: Acute toxicity in ip dosed Swiss-Webster mouse assessed as ataxia administered as single dose after 72 hrs; assay type: organism-based; settings: in vivo
# Mus musculus [35] = assay: Depression of forced motor activity in Swiss-Webster mouse at 10 mg/kg, ip after 30 mins by rotarod test relative to control; assay type: functional; settings: route intraperitoneal; method in brief: as §1
# Mus musculus [36] = assay: Depression of forced motor activity in Swiss-Webster mouse at 5 mg/kg, ip after 30 mins by rotarod test relative to control; assay type: functional; settings: route intraperitoneal; method in brief: as §1
# Mus musculus [37] = assay: Depression of forced motor activity in Swiss-Webster mouse at 2.5 mg/kg, ip after 30 mins by rotarod test relative to control; assay type: functional; settings: route intraperitoneal; method in brief: as §2
# Mus musculus [38] = assay: Depression of spontaneous motor activity in Swiss-Webster mouse at 10 mg/kg, ip by photocell cage test relative to control; assay type: functional; settings: route intraperitoneal; method in brief: as §3
# Mus musculus [39] = assay: Depression of spontaneous motor activity in Swiss-Webster mouse at 5 mg/kg, ip by photocell cage test relative to control; assay type: functional; settings: route intraperitoneal; method in brief: as §3
# Mus musculus [40] = assay: Depression of spontaneous motor activity in Swiss-Webster mouse at 2.5 mg/kg, ip by photocell cage test relative to control; assay type: functional; settings: route intraperitoneal; method in brief: as §4
# Rattus norvegicus [41] = assay: Depression of motor activity in Wistar rat at 1 to 6 mg/kg, ip; assay type: functional, organism-based; method in brief: as §5
# Rattus norvegicus [42] = assay: Reduction in body temperature in Wistar rat at 1 to 6 mg/kg, ip relative to control; assay type: functional; settings: dose mg/kg 6; route intraperitoneal; in the assay text read “6 mg/kg” for “1 to 6 mg/kg”; method in brief: as §5
# Rattus norvegicus [43] = assay: Induction of ptosis in Wistar rat at 1 to 6 mg/kg, ip; assay type: functional, organism-based; settings: in the assay text read “6 mg/kg” for “1 to 6 mg/kg”; method in brief: as §5
compound,measurement,setting,value
"O=C(c1ccc(F)cc1)[C@@H]1CCN2CCCC[C@@H]2C1 (single isomer, unassigned)",LD50 at 168 h,[1],193 mg/kg
same,Activity,Mus musculus [2],15.2%
same,Activity,Mus musculus [3],26.5%
same,Activity,Mus musculus [4],4.8%
same,Activity,Mus musculus [5],Dose-dependent effect
same,Activity,Mus musculus [6],9.6%
same,Activity,Mus musculus [7],2.5%
same,Activity,Mus musculus [8],0%
same,Activity,Mus musculus [9],Dose-dependent effect
same,Activity,Rattus norvegicus [10],Active
same,Activity,Rattus norvegicus [11],Active
same,Activity,Rattus norvegicus [12],Active
same,Activity,Rattus norvegicus [13],Active
same,Activity,Rattus norvegicus [14],Active
same,T,Rattus norvegicus [15],3 °C
same,Activity,Rattus norvegicus [16],Active
"O=C(c1ccc(F)cc1)[C@H]1CCN2CCCC[C@@H]2C1 (single isomer, unassigned)",LD50 at 168 h,[1],86.1 mg/kg
same,Activity,Mus musculus [17],Toxic
same,Activity,Mus musculus [18],23%
same,Activity,Mus musculus [19],55.5%
same,Activity,Mus musculus [20],65.6%
same,Activity,Mus musculus [5],Dose-dependent effect
same,Activity,Mus musculus [21],10.2%
same,Activity,Mus musculus [22],48.5%
same,Activity,Mus musculus [23],95.6%
same,Activity,Mus musculus [9],Dose-dependent effect
same,Activity,Rattus norvegicus [24],Active
same,Activity,Rattus norvegicus [25],Active
same,Activity,Rattus norvegicus [26],Active
same,T,Rattus norvegicus [27],2.9 °C
same,Activity,Rattus norvegicus [28],Active
same,Activity,Rattus norvegicus [29],Active
same,Activity,Rattus norvegicus [30],inactive
same,Activity,Rattus norvegicus [31],inactive
O=C(CCCN1CCC(O)(c2ccc(Cl)cc2)CC1)c1ccc(F)cc1 [HALOPERIDOL],LD50 at 168 h,[1],49.7 mg/kg
same,Activity,Mus musculus [32],Toxic
same,Activity,Mus musculus [33],Toxic
same,Activity,Mus musculus [34],Toxic
same,Activity,Mus musculus [35],26.4%
same,Activity,Mus musculus [36],79.4%
same,Activity,Mus musculus [37],99.3%
same,Activity,Mus musculus [38],0.2%
same,Activity,Mus musculus [39],13%
same,Activity,Mus musculus [40],27.6%
same,Activity,Rattus norvegicus [41],Active
same,T,Rattus norvegicus [42],2 °C
same,Activity,Rattus norvegicus [43],Active
